This note sets out measurements from ChEMBL document CHEMBL2169850, “3,6-bis(3-alkylguanidino)acridines as DNA-intercalating antitumor agents” (Eur J Med Chem, 2012).

Active and inactive are the calls of the source. The rule behind the calls is not given here.

In experiment [1] the test system is HL-60. The experiment in a line: Cell cycle arrest in human HL60 cells assessed as accumulation at S phase at 5 uM incubated for 48 hrs by flow cytometry (reference value: 45.29 +/- 1.23%). Type of experiment: functional. Background: A flow cytometer gives signals particle by particle.
Experiment [2] concerns HL-60. The experiment in a line: Cell cycle arrest in human HL60 cells assessed as accumulation at S phase at 15 uM incubated for 72 hrs by flow cytometry (reference value: 40.30 +/- 3.15%). Format: functional.
Experiment [3] has as its system HL-60. The experiment in a line: Cell cycle arrest in human HL60 cells assessed as accumulation at S phase at 25 uM incubated for 48 hrs by flow cytometry (reference value: 45.29 +/- 1.23%). Type of experiment: functional.
In experiment [4] the test system is HL-60. The experiment in a line: Induction of necrosis in human HL60 cells at 5 to 25 uM incubated for 48 hrs by AnnexinV/propidium iodide staining method. Type of experiment: functional, cell-based. In short, it runs like this: (§1)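 HL-60 cells (1.5 × 10^5) were exposed to compound, then stained 10 min with Annexin V-FITC in HEPES/CaCl2/NaCl binding buffer. Cells were washed, briefly stained with propidium iodide and analysed by flow cytometry for apoptotic and necrotic fractions. Mean ± SD of at least three independent experiments.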

Experiment [5] relates to HL-60. The experiment in a line: Cell cycle arrest in human HL60 cells assessed as accumulation at G1 phase at 25 uM incubated for 48 hrs by flow cytometry (reference value: 38.29 +/- 0.22%). Format: functional.
Experiment [6] deals with Nucleic Acid. The experiment in a line: Binding affinity to calf thymus DNA assessed as melting temperature at 12.4 uM by thermal denaturation study. Type of experiment: nucleic-acid assay. The settings on record: Bos taurus.
For experiment [7], the system named is HL-60. The experiment in a line: Antiproliferative activity against human HL60 cells assessed as cell number at 15 uM incubated for 24 hrs by Coulter counting method. Type of experiment: functional. In outline: (§2)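 HL-60 cells in RPMI with 10% heat-inactivated FCS, antibiotics and amphotericin, 37 °C, 5% CO2, seeded in 60 mm dishes. Compound added at 5, 15 or 25 µM for 24, 48 or 72 h. Absolute cell counts taken by Coulter counter and expressed as percentage of untreated control. Mean ± SD of at least three independent experiments; one-way ANOVA with Tukey test, p < 0.05.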

In experiment [8] the test system is HL-60. The experiment in a line: Antiproliferative activity against human HL60 cells assessed as cell number at 25 uM incubated for 72 hrs by Coulter counting method. Format: functional. In outline:
as §2

Experiment [9] relates to HL-60. Kind of experiment: Cell cycle arrest in human HL60 cells assessed as accumulation at G2/M phase at 5 uM incubated for 72 hrs by flow cytometry (reference value: 12.68 +/- 3.21%). Type of experiment: functional.
In experiment [10] the test system is Nucleic Acid. Kind of experiment: Binding affinity to Escherichia coli pUC19 DNA assessed as reduction in DNA mobility to 5 to 80 uM by EMSA. Format: nucleic-acid assay. In short, it runs like this: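 Supercoiled pUC19 plasmid incubated with compound at 5, 20, 40, 60 or 80 µM. Native agarose gel electrophoresis run with no ethidium bromide in the gel; band mobility was then read.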
A general note: In EMSA bound probe runs differently from free probe, usually more slowly.

Experiment [11] concerns Nucleic Acid. The experiment in a line: Binding affinity to calf thymus DNA by spectrofluorimetric titration assay. To be noted: Bos taurus. Type of experiment: nucleic-acid assay. In short, it runs like this:
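Fluorescence titration at 25 °C in 0.01 M Tris, pH 7.4. Compound (9.58 × 10^-6 M) was titrated with ctDNA from 0 to 2.57 × 10^-4 M bp, excited at 384 nm, and emission recorded from 400 to 600 nm. K and n were obtained from McGhee–von Hippel fits of Scatchard data.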

In experiment [12] the test system is HL-60. The experiment in a line: Induction of caspase-3 activation in human HL60 cells at 5 to 25 uM incubated for 24 to 72 hrs by FACS assay. Format: functional, cell-based. In outline: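 HL-60 cells (RPMI with 10% heat-inactivated FCS, 37 °C, 5% CO2) were seeded in dishes and treated 24, 48 or 72 h. Cells were fixed and permeabilized 20 min on ice, then stained 30 min at RT with FITC anti-active caspase-3 antibody. Read-out was the percentage of positive cells by flow cytometry. Mean ± SD of at least three independent experiments; ANOVA with Tukey.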

For experiment [13], the system named is HL-60. Kind of experiment: Induction of necrosis in human HL60 cells at 5 to 25 uM incubated for 72 hrs by AnnexinV/propidium iodide staining method. Type of experiment: functional, cell-based. In outline: as §1
In experiment [14] the test system is HL-60. Kind of experiment: Induction of apoptosis in human HL60 cells at 5 to 25 uM incubated for 72 hrs by AnnexinV/propidium iodide staining method. Format: functional, cell-based. In short, it runs like this: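 HL-60 cells (1.5 × 10^5) were treated at 5–25 µM for 24, 48 or 72 h and harvested. They were stained with Annexin V-FITC for 10 min in HEPES/CaCl2/NaCl binding buffer, washed, briefly stained with PI (1 mg/mL) and analysed by flow cytometry for apoptosis and necrosis. Mean ± SD, n ≥ 3.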

For experiment [15], the system named is HL-60. Kind of experiment: Antiproliferative activity against human HL60 cells assessed as cell number at 15 uM incubated for 48 hrs by Coulter counting method. Format: functional. In short, it runs like this:
as §2

For experiment [16], the system named is HL-60. The experiment in a line: Antiproliferative activity against human HL60 cells assessed as cell number at 25 uM incubated for 24 hrs by Coulter counting method. Format: functional. In short, it runs like this: as §2
For experiment [17], the system named is HL-60. Kind of experiment: Cell cycle arrest in human HL60 cells assessed as accumulation at G2/M phase at 25 uM incubated for 72 hrs by flow cytometry (reference value: 12.68 +/- 3.21%). Type of experiment: functional.
The test system of experiment [18] is HL-60. Kind of experiment: Cell cycle arrest in human HL60 cells assessed as accumulation at G2/M phase at 25 uM incubated for 48 hrs by flow cytometry (reference value: 16.42 +/- 1.03%). Format: functional.
In experiment [19] the test system is HL-60. The experiment in a line: Cell cycle arrest in human HL60 cells assessed as accumulation at G2/M phase at 15 uM incubated for 24 hrs by flow cytometry (reference value: 19.62 +/- 0.96%). Format: functional.
In experiment [20] the test system is Nucleic Acid. Kind of experiment: Binding affinity to calf thymus DNA at 6.5 uM by CD spectroscopy. To be noted: Bos taurus. Format: nucleic-acid assay. In outline:
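CD spectra were recorded in 1 mm quartz cuvettes in 0.01 M Tris, pH 7.4, with 6.52 µM compound and ctDNA. Each spectrum is the mean of three scans after buffer background subtraction.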

Experiment [21] has as its system HL-60. Kind of experiment: Antiproliferative activity against human HL60 cells assessed as cell number at 5 uM incubated for 48 hrs by Coulter counting method. Format: functional. In outline:
as §2

A word on the Tm: it is the temperature at the midpoint of the melting transition. Consider `CCNC(=N)Nc1ccc2cc3ccc(NC(=N)NCC)cc3nc2c1.Cl.Cl.O`, for which the outcome in the experiment with HL-60 [1], with HL-60 [2], with HL-60 [3], in the experiment with HL-60 [4], in the experiment with HL-60 [5] and with HL-60 [9] was inactive. For the same compound, the result with HL-60 [12], in the experiment on HL-60 [13], in the experiment with HL-60 [14], in the experiment with HL-60 [17], in the experiment with HL-60 [18] and in the experiment with HL-60 [19] was inactive. The Tm with Nucleic Acid [6] came out at 84 °C. For the same compound, the Activity in the experiment on HL-60 [7] was 78.95%; with HL-60 [8], 94.84%; with HL-60 [15], 80.03%; in the experiment with HL-60 [16], 71.98%; in the experiment on HL-60 [21], 78.56%. Further, the outcome in the experiment on Nucleic Acid [10] and in the experiment with Nucleic Acid [20] was Active. The K in the experiment on Nucleic Acid [11] came out at 5.26 ×10⁵ /M.
In the case of `CCCCCCNC(=N)Nc1ccc2cc3ccc(NC(=N)NCCCCCC)cc3nc2c1.Cl.Cl.O`, the Activity in the experiment with HL-60 [1] was determined as 43.54%; with HL-60 [2] it was 23.84%; in the experiment with HL-60 [3], 27.77%; in the experiment on HL-60 [5], 65.72%; in the experiment on HL-60 [7], 74.49%; in the experiment on HL-60 [8], 20.46%. Further, the Activity is reported as 7.47% with HL-60 [9]; 52.7% in the experiment on HL-60 [15]; 76.71% in the experiment on HL-60 [16]; 3.91% in the experiment on HL-60 [17]; 6.51% with HL-60 [18]; 11.65% in the experiment with HL-60 [19]. Moreover, the Activity in the experiment with HL-60 [21] is listed as 72.18%. The result with HL-60 [4], in the experiment with HL-60 [12], with HL-60 [13], in the experiment with HL-60 [14] and in the experiment on Nucleic Acid [20] was Active. The Tm in the experiment on Nucleic Acid [6] came out at 89 °C. Also, the result in the experiment with Nucleic Acid [10] was inactive. Also, the K in the experiment on Nucleic Acid [11] amounted to 1.25 ×10⁵ /M.
